Measured values as given in ChEMBL document CHEMBL3734704, “Synthesis and Biological Evaluation of Novel Bouchardatine Derivatives as Potential Adipogenesis/Lipogenesis Inhibitors for Antiobesity Treatment” (J Med Chem, 2015).
The source made the active and inactive calls. No cut-off for these calls is given here.

Key:
[1] = Decrease in triglyceride accumulation in mouse 3T3L1 cells at 10 uM for 3 days oil red O staining based microscopic analysis; type: functional, cell-based; settings: 3T3-L1
Summary of the method: (§1)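 3T3-L1 cells differentiated from 2 days post-confluence with IBMX/dexamethasone/insulin cocktail for 3 days, then insulin medium to Day 6. Compounds at 1 and 10 µM added Day 0 for 3 days. Triglyceride read on Day 6 with Oil Red O (formaldehyde fixation, 30 min stain, isopropanol extraction, OD 510 nm); n = 3.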

HepG2 [2] = assay: Decrease in cholesterol level in human HepG2 cells at 1 uM after 24 hrs by […] assay in presence of 0.5 mM oleic acid sodium; type: functional
Summary of the method: (§2)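 HepG-2 cells seeded, then after 24 h exposed to 0.5 mM oleic acid sodium plus compound (1 µM; dose series up to 10 µM) for 24 h, DMSO vehicle. Cells lysed in 0.2% Triton X-100 for 1 h, sonicated, centrifuged. Triglyceride measured by GPO-POD kit and cholesterol by kit, both normalized to BCA protein; n = 3.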

HepG2 [3] = assay: Decrease in triglyceride level in human HepG2 cells at 1 uM after 24 hrs by GPO-POD assay in presence of 0.5 mM oleic acid sodium; type: functional; summary of the method: as §2
3T3-L1 [4] = assay: Inhibition of cell differentiation in mouse 3T3L1 cells assessed as delayed time point of cell contact inhibition at 0.5 uM for 9 days; type: functional
Summary of the method: (§3)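 3T3-L1 preadipocytes were induced to differentiate (IBMX/dexamethasone/insulin for 3 days, then insulin) with compound added from day 0 at 0.5 or 5 µM; DMSO vehicle served as control. Cells were collected and counted every day to follow proliferation and to find when contact inhibition resumed.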

[5] = Decrease in triglyceride level in mouse 3T3L1 cells during all developmental stages at 0.5 uM for 9 days; type: functional, cell-based; settings: 3T3-L1
Summary of the method: (§4)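 During 3T3-L1 differentiation with compound present (0.5 µM, or 5 µM for one compound), cells were collected and counted every day and triglyceride content was measured by TG assay.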

[6] = Downregulation of PPAR-gamma mRNA level in mouse 3T3L1 cells at 0.2 mM after 2 hrs by RT-PCR analysis; type: functional, cell-based; settings: 3T3-L1
[7] = Downregulation of C/EBP delta mRNA level in mouse 3T3L1 cells at 0.2 mM after 24 hrs by RT-PCR analysis; type: functional, cell-based; settings: 3T3-L1
3T3-L1 [8] = assay: Activation of AMPK alpha in mouse 3T3L1 cells assessed as increase in phophorylated AMPK alpha at Thr 172 residue level at 0.2 mM after 10 mins by western blot analysis; type: cell-based
Summary of the method: (§5)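 3T3-L1 cells in DMEM/10% FBS at 37 °C, 5% CO2, exposed for 10 min, 2 h or 24 h alongside a DMSO vehicle. Cells were lysed in RIPA with PMSF, Na3VO4, NaF and protease inhibitors. Lysates were run on SDS-PAGE and blotted to PVDF, blocked in 5% BSA, then probed with primary antibodies for 16 h at 4 °C and an HRP secondary. Bands were normalised to GAPDH, with the 10 min DMSO group set as 100%; n = 3.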

[9] = Downregulation of PPAR-gamma mRNA level in mouse 3T3L1 cells at 0.2 mM after 24 hrs by RT-PCR analysis; type: functional, cell-based; settings: 3T3-L1
[10] = Downregulation of C/EBP alpha mRNA level in mouse 3T3L1 cells at 0.2 mM after 2 hrs by RT-PCR analysis; type: functional, cell-based; settings: 3T3-L1
3T3-L1 [11] = assay: Effect on LKB1 expression in mouse 3T3L1 cells at 0.2 mM after 10 mins, 2 and 24 hrs by western blot analysis; type: functional, cell-based; summary of the method: as §5
[12] = Downregulation of C/EBP beta mRNA level in mouse 3T3L1 cells at 0.2 mM after 24 hrs by RT-PCR analysis; type: functional, cell-based; settings: 3T3-L1
[13] = Downregulation of C/EBP alpha mRNA level in mouse 3T3L1 cells at 0.2 mM after 24 hrs by RT-PCR analysis; type: functional, cell-based; settings: 3T3-L1
[14] = Downregulation of SREBP-1c mRNA level in mouse 3T3L1 cells at 0.2 mM after 24 hrs by RT-PCR analysis; type: functional, cell-based; settings: 3T3-L1
3T3-L1 [15] = assay: Activation of AMPK-mediated ACC in mouse 3T3L1 cells assessed as increase in phophorylated ACC level at 0.2 mM after 10 mins by western blot analysis; type: cell-based; summary of the method: as §5
3T3-L1 [16] = assay: Activation of AMPK-mediated ACC in mouse 3T3L1 cells assessed as increase in phophorylated ACC level at 0.2 mM after 24 hrs by western blot analysis; type: cell-based; summary of the method: as §5
3T3-L1 [17] = assay: Activation of AMPK alpha in mouse 3T3L1 cells assessed as increase in phophorylated AMPK alpha at Thr 172 residue level at 0.2 mM after 24 hrs by western blot analysis; type: cell-based; summary of the method: as §5
[18] = Decrease in triglyceride accumulation in mouse 3T3L1 cells at 1 uM for 3 days oil red O staining based microscopic analysis; type: functional, cell-based; settings: 3T3-L1; summary of the method: as §1
[19] = Decrease in triglyceride level in mouse 3T3L1 cells during all developmental stages at 5 uM for 9 days; type: functional, cell-based; settings: 3T3-L1; summary of the method: as §4
3T3-L1 [20] = assay: Inhibition of cell differentiation in mouse 3T3L1 cells assessed as delayed time point of cell contact inhibition at 5 uM for 9 days; type: functional; summary of the method: as §3
3T3-L1 [21] = assay: Inhibition of cell proliferation in mouse 3T3L1 cells at 5 uM for 9 days; type: functional, cell-based; summary of the method: as §3

`CCN(CC)c1nc(-c2[nH]c3ccccc3c2C=O)nc2ccccc12` showed an inhibition [1] of 82.2%.
`CN1CCN(c2nc(-c3[nH]c4ccccc4c3C=O)nc3ccccc23)CC1` showed an inhibition [1] of 81.6%.
For `O=Cc1c(-c2nc(NCCN3CCCCC3)c3ccccc3n2)[nH]c2ccccc12`, the inhibition [1] was 87.2%, the inhibition (INH) (HepG2 [2]) was > 50% and the inhibition (HepG2 [3]) was “Active”. The Time (3T3-L1 [4]) was 6 days and the inhibition [5] was “Active”.
For `CN(C)CCNc1nc(-c2[nH]c3ccccc3c2C=O)nc2ccccc12`, the inhibition [1] was 80.1% and the inhibition (HepG2 [3]) was “Active”.
For `NC(=O)c1ncn([C@@H]2O[C@H](COP(=O)(O)O)[C@@H](O)[C@H]2O)c1N`, the inhibition [6] was “Active”, the inhibition [7] was “Active” and the Activity (3T3-L1 [8]) was “Active”. The inhibition [9] was “Active”, the inhibition [10] was “Active” and the Activity (3T3-L1 [11]) was “inactive”. The inhibition [12] was “Active”, the inhibition [13] was “Active” and the inhibition [14] was “Active”. For the same molecule, the Activity (3T3-L1 [15]) was “Active”, the Activity (3T3-L1 [16]) was “Active” and the Activity (3T3-L1 [17]) was “Active”.
With `O=c1[nH]c(-c2[nH]c3ccccc3c2/C=N/CCN2CCCC2)nc2ccccc12` the Time (3T3-L1 [4]) was 6 days and the inhibition [5] was “Active”.
In the case of `O=Cc1c(-c2nc(NCCc3ccccc3)c3ccccc3n2)[nH]c2ccccc12`, the inhibition (INH) (HepG2 [2]) is reported as > 50%.
In the case of `O=Cc1c(-c2nc(NCCCN3CCOCC3)c3ccccc3n2)[nH]c2ccccc12`, the Time (3T3-L1 [4]) is reported as 6 days and the inhibition [5] is reported as “Active”.
With `CN(C)CCCC/N=C/c1c(-c2nc3ccccc3c(=O)[nH]2)[nH]c2ccccc12` the Time (3T3-L1 [4]) was 6 days and the inhibition [5] was “Active”.
With `O=Cc1c(-c2nc3ccccc3c(=O)[nH]2)[nH]c2ccccc12` the inhibition [18] was 14.8%, the inhibition [1] was 20.1% and the “inhibition (INH)” value (HepG2 [2]) was 24.1%. For the same molecule, the inhibition [19] was “Active”, the Time (3T3-L1 [20]) was 5 days and the “inhibition (INH)” value (HepG2 [3]) was 16.7%. For the same molecule, the inhibition (3T3-L1 [21]) was “Active”.
In the case of `CCN(CC)CCNc1nc(-c2[nH]c3ccccc3c2C=O)nc2ccccc12`, the inhibition [1] is reported as 87.3%, the inhibition (INH) (HepG2 [2]) is reported as > 50% and the inhibition (HepG2 [3]) is reported as “Active”.
